# Data taken from ChEMBL document CHEMBL2163200, “Synthesis, biological evaluation, and structure-activity relationships of novel substituted N-phenyl ureidobenzenesulfonate derivatives blocking cell cycle progression in S-phase and inducing DNA double-strand breaks” (J Med Chem, 2012).
# Activity calls are given as the source filed them. The calls are words filed in the database; no cut-off is given here.
# Assays:
# Jurkat [1] = assay: Cell cycle arrest in human Jurkat E6-1 cells assessed as accumulation at S phase at 200 uM after 24 hrs by FACS flow cytometry; format: functional
# Procedure, shortened: (§1)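 Jurkat E6 cells grown in RPMI 1640 with 10% FBS at 37 °C, 5% CO2. Compounds were serially diluted in medium starting 50% above the M21 IC50. 4.0 × 10^5 cells were exposed for 24 h, then washed and spiked with chicken red blood cells as internal standard. Cells were fixed in ice-cold ethanol, stained with 1 μg/mL DAPI on ice for 1 h, and phase distribution was read by flow cytometry. The control was 0.5% DMSO.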
# Jurkat [2] = assay: Cell cycle arrest in human Jurkat E6-1 cells assessed as accumulation at G2/M phase at 200 uM after 24 hrs by FACS flow cytometry; format: functional; procedure, shortened: as §1
# HT-29 = assay: Cytotoxicity against human HT-29 cells after 48 hrs by SRB assay; format: functional, cell-based; details: HT-29, 48 h
# Procedure, shortened: (§2)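 NCI sulforhodamine B protocol. Cells were grown in high-glucose DMEM with 5% FBS and seeded per well at 4 × 10^3 (HT-29), 3.5 × 10^3 (M21) or 3 × 10^3 (MCF-7), then allowed 24 h to attach. Serial dilutions from 200 μM to 780 nM final were applied in DMSO <0.5% for 48 h. Cells were fixed with cold TCA (10% final) and stained with SRB, with absorbance read at 530–568 nm. Growth inhibition was computed against day-0 plates, giving the 50% inhibitory concentration. At least two experiments in triplicate, CV <10%.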
# M21 [3] = assay: Cytotoxicity against human M21 cells after 48 hrs by SRB assay; format: functional, cell-based; details: M21, 48 h; procedure, shortened: as §2
# MCF7 = assay: Cytotoxicity against human MCF7 cells after 48 hrs by SRB assay; format: functional, cell-based; details: MCF7, 48 h; procedure, shortened: as §2
# Jurkat [4] = assay: Cell cycle arrest in human Jurkat E6-1 cells assessed as accumulation at G0/G1 phase at 200 uM after 24 hrs by FACS flow cytometry; format: functional
# Procedure, shortened: (§3)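 Jurkat E6 cells cultured in RPMI 1640 with 10% FBS at 37 °C, 5% CO2. Compounds serially diluted in medium, starting 50% above the M21 IC50. 4.0 × 10^5 cells were exposed for 24 h. Cells were washed with PBS, chicken red blood cells added as internal standard, and fixed in ice-cold EtOH. After 1 h on ice in PBS with 1 μg/mL DAPI, phase distribution was read by flow cytometry. DMSO-treated cells served as control.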
# Jurkat [5] = assay: Cell cycle arrest in human Jurkat E6-1 cells assessed as accumulation at G0/G1 phase at 30 uM after 24 hrs by FACS flow cytometry; format: functional; procedure, shortened: as §3
# Jurkat [6] = assay: Cell cycle arrest in human Jurkat E6-1 cells assessed as accumulation at S phase at 30 uM after 24 hrs by FACS flow cytometry; format: functional
# Procedure, shortened: (§4)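 Jurkat E6 T-lymphoblasts in RPMI 1640 with 10% FBS, 37 °C, 5% CO2. […] Chicken red blood cells were added as internal standard. Cells were fixed in ice-cold EtOH and stained with 1 μg/mL DAPI on ice for 1 h before flow cytometry of phase distribution. Vehicle control was 0.5% DMSO.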
# Jurkat [7] = assay: Cell cycle arrest in human Jurkat E6-1 cells assessed as accumulation at G2/M phase at 30 uM after 24 hrs by FACS flow cytometry; format: functional; procedure, shortened: as §1
# Jurkat [8] = assay: Cell cycle arrest in human Jurkat E6-1 cells assessed as accumulation at G0/G1 phase at 2.5 uM after 24 hrs by FACS flow cytometry; format: functional; procedure, shortened: as §3
# Jurkat [9] = assay: Cell cycle arrest in human Jurkat E6-1 cells assessed as accumulation at S phase at 2.5 uM after 24 hrs by FACS flow cytometry; format: functional; procedure, shortened: as §1
# Jurkat [10] = assay: Cell cycle arrest in human Jurkat E6-1 cells assessed as accumulation at G2/M phase at 2.5 uM after 24 hrs by FACS flow cytometry; format: functional; procedure, shortened: as §1
# M21 [11] = assay: Induction of DNA damage response in human M21 cells assessed as phosphorylation of H2AX into gammaH2AX at IC50 after 24 hrs by DAPI staining-based immunofluorescence assay; format: functional, cell-based
# Procedure, shortened: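 M21 cells (1 × 10^5) on fibronectin-coated coverslips, grown 24 h, then exposed to agent for 24 h at 37 °C; 0.5% DMSO control. Fixed with 3.7% formaldehyde and permeabilized with 0.1% saponin/3% BSA. Probed with mouse anti-H2AX pS139 antibody for 2 h at room temperature. Nuclei counterstained with DAPI; nuclear γH2AX foci viewed by epifluorescence microscopy.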
# HT-1080 = assay: Antitumor activity against human HT1080 cells xenografted in chicken chorioallantoic membrane assessed as inhibition of tumor growth at 30 ug per egg, iv administered on day 11 measured on day 17 by CAM assay; format: functional
# Procedure, shortened: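 HT-1080 fibrosarcoma cells (3.5 × 105/egg) were applied onto freshly exposed CAM of fertilized chicken eggs. On day 11, drug from a DMSO stock was diluted in Cremophor EL/99% ethanol/PBS (1/1/14 v/v) and 100 μL was injected into a vein under the CAM. Groups of 10–12 eggs were kept to day 17, embryos were euthanized at 4 °C for ≥4 h, and tumor wet weight was recorded.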
# [12] = Toxicity in fertilized chicken embryo assessed as mortality rate at 30 ug per egg, iv administered on day 11 measured on day 17 by CAM assay; format: organism-based, Gallus gallus; details: in vivo, read-out: Activity
# Procedure, shortened: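 Fertilized chicken eggs grafted on the CAM with HT-1080 cells (3.5 × 105/egg) received a 100 μL intravenous injection under the CAM on day 11. The drug was diluted in Cremophor EL/99% ethanol/PBS (1/1/14 v/v). Groups held 10–12 eggs and were incubated until day 17, when dead embryos and signs of toxicity were counted per group.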
# Jurkat [13] = assay: Cell cycle arrest in human Jurkat E6-1 cells assessed as accumulation at S phase at 23 uM after 24 hrs by FACS flow cytometry; format: functional; procedure, shortened: as §1
# Jurkat [14] = assay: Cell cycle arrest in human Jurkat E6-1 cells assessed as accumulation at G2/M phase at 23 uM after 24 hrs by FACS flow cytometry; format: functional; procedure, shortened: as §1
# Jurkat [15] = assay: Cell cycle arrest in human Jurkat E6-1 cells assessed as accumulation at G0/G1 phase at 23 uM after 24 hrs by FACS flow cytometry; format: functional; procedure, shortened: as §3
# Jurkat [16] = assay: Cell cycle arrest in human Jurkat E6-1 cells assessed as accumulation at G0/G1 phase at 3.5 uM after 24 hrs by FACS flow cytometry; format: functional; procedure, shortened: as §3
# Jurkat [17] = assay: Cell cycle arrest in human Jurkat E6-1 cells assessed as accumulation at S phase at 3.5 uM after 24 hrs by FACS flow cytometry; format: functional; procedure, shortened: as §4
# Jurkat [18] = assay: Cell cycle arrest in human Jurkat E6-1 cells assessed as accumulation at G2/M phase at 3.5 uM after 24 hrs by FACS flow cytometry; format: functional; procedure, shortened: as §1
# Jurkat [19] = assay: Cell cycle arrest in human Jurkat E6-1 cells assessed as accumulation at G0/G1 phase at 0.60 uM after 24 hrs by FACS flow cytometry; format: functional; procedure, shortened: as §3
# Jurkat [20] = assay: Cell cycle arrest in human Jurkat E6-1 cells assessed as accumulation at S phase at 0.60 uM after 24 hrs by FACS flow cytometry; format: functional; procedure, shortened: as §1
# Jurkat [21] = assay: Cell cycle arrest in human Jurkat E6-1 cells assessed as accumulation at G2/M phase at 0.60 uM after 24 hrs by FACS flow cytometry; format: functional; procedure, shortened: as §3
# Jurkat [22] = assay: Cell cycle arrest in human Jurkat E6-1 cells assessed as accumulation at G0/G1 phase at 59 uM after 24 hrs by FACS flow cytometry; format: functional; procedure, shortened: as §3
# Jurkat [23] = assay: Cell cycle arrest in human Jurkat E6-1 cells assessed as accumulation at S phase at 59 uM after 24 hrs by FACS flow cytometry; format: functional; procedure, shortened: as §4
# Jurkat [24] = assay: Cell cycle arrest in human Jurkat E6-1 cells assessed as accumulation at G2/M phase at 59 uM after 24 hrs by FACS flow cytometry; format: functional; procedure, shortened: as §1
smiles,measurement,setting,value
CCc1ccccc1NS(=O)(=O)c1ccc(NC(=O)NCCCCl)cc1,Activity,Jurkat [1],39%
same,Activity,Jurkat [2],16%
same,IC50,HT-29,> 200 µM
same,IC50,M21 [3],> 200 µM
same,IC50,MCF7,> 200 µM
same,Activity,Jurkat [4],45%
CCCc1ccccc1NS(=O)(=O)c1ccc(NC(=O)NCC)cc1,Activity,Jurkat [5],19%
same,Activity,Jurkat [6],35%
same,Activity,Jurkat [7],46%
same,IC50,HT-29,32 µM
same,IC50,M21 [3],41 µM
same,IC50,MCF7,37 µM
CCNC(=O)Nc1ccc(S(=O)(=O)Oc2ccccc2C)cc1,Activity,Jurkat [8],23%
same,Activity,Jurkat [9],61%
same,Activity,Jurkat [10],16%
same,Activity,M21 [11],Active
same,TGI,HT-1080,68%
same,mortality at 6 days,[12],9%
same,IC50,HT-29,12 µM
same,IC50,M21 [3],3.1 µM
same,IC50,MCF7,4.5 µM
CCCc1ccccc1OS(=O)(=O)c1cccc(NC(=O)NCC)c1,Activity,Jurkat [13],44%
same,Activity,Jurkat [14],10%
same,IC50,M21 [3],25 µM
same,Activity,Jurkat [15],46%
CCCc1ccccc1NS(=O)(=O)c1cccc(NC(=O)NCC)c1,Activity,Jurkat [13],43%
same,Activity,Jurkat [14],18%
same,IC50,HT-29,41 µM
same,IC50,M21 [3],60 µM
same,IC50,MCF7,40 µM
same,Activity,Jurkat [15],39%
CCNC(=O)Nc1ccc(S(=O)(=O)Oc2ccc(O)cc2)cc1,Activity,Jurkat [16],21%
same,Activity,Jurkat [17],63%
same,Activity,Jurkat [18],16%
same,IC50,HT-29,12 µM
same,IC50,M21 [3],4.3 µM
same,IC50,MCF7,8 µM
CCCc1ccccc1OS(=O)(=O)c1ccc(NC(=O)NCC)cc1,Activity,Jurkat [19],12%
same,Activity,Jurkat [20],81%
same,Activity,Jurkat [21],7%
same,Activity,M21 [11],Active
same,TGI,HT-1080,65%
same,mortality at 6 days,[12],10%
same,IC50,HT-29,2.4 µM
same,IC50,M21 [3],0.8 µM
same,IC50,MCF7,1.3 µM
CCc1ccccc1OS(=O)(=O)c1cccc(NC(=O)NCCCl)c1,IC50,HT-29,4.3 µM
same,IC50,M21 [3],4.8 µM
same,IC50,MCF7,5.3 µM
CCNC(=O)Nc1ccc(S(=O)(=O)Nc2ccccc2CC)cc1,Activity,Jurkat [22],21%
same,Activity,Jurkat [23],41%
same,Activity,Jurkat [24],38%
same,IC50,M21 [3],90 µM
CCc1ccccc1NS(=O)(=O)c1cccc(NC(=O)NCCCCl)c1,Activity,Jurkat [1],35%
same,Activity,Jurkat [2],15%
same,IC50,HT-29,96 µM
same,IC50,M21 [3],> 200 µM
same,IC50,MCF7,43 µM
same,Activity,Jurkat [4],50%
